# Source: ChEMBL document CHEMBL1671684, “In vitro resistance profile of the hepatitis C virus NS3/4A protease inhibitor TMC435” (Antimicrob Agents Chemother, 2010)
# System: Hepatitis C virus
# Assay: Antiviral activity against Hepatitis C virus subtype 1b expressing NS3 D168I mutant infected in HuH7 cells after 48 hrs by luciferase reporter assay
# Assay type: functional, organism-based, Hepacivirus hominis
# Details: genotype 1b, Huh-7, 48 h
# In short: (§1)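 Genotype 1b con1 subgenomic bicistronic replicon (clone ET) with luciferase reporter and adaptive mutations E1202G, T1280I, K1846T, carrying site-directed NS3 single or double mutations. 10 μg wild-type or mutant replicon RNA electroporated into Huh7-lunet cells, seeded 4,000 cells/well over a nine-point inhibitor dilution series, 48 h at 37°C, 5% CO2, then luminescence read. EC50 taken as median of individual experiments; fold change relative to parental replicon EC50.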
row,SMILES,EC50
1,CC(C)(C)NC(=O)N[C@H](C(=O)N1C[C@H]2[C@@H]([C@H]1C(=O)NC(CC1CCC1)C(=O)C(N)=O)C2(C)C)C(C)(C)C (stereo not given in full) [BOCEPREVIR],279 nM

# System: Hepatitis C virus
# Assay: Antiviral activity against Hepatitis C virus subtype 1b expressing NS3 F43S and D168E mutant infected in HuH7 cells after 48 hrs by luciferase reporter assay
# Assay type: functional, organism-based, Hepacivirus hominis
# Details: genotype 1b, Huh-7, 48 h
# In short: as §1
row,SMILES,EC50
1,CC(C)(C)NC(=O)N[C@H](C(=O)N1C[C@H]2[C@@H]([C@H]1C(=O)NC(CC1CCC1)C(=O)C(N)=O)C2(C)C)C(C)(C)C (stereo not given in full) [BOCEPREVIR],417 nM

# System: Hepatitis C virus
# Assay: Antiviral activity against Hepatitis C virus subtype 1b expressing NS3 Q80R and D168E mutant infected in HuH7 cells after 48 hrs by luciferase reporter assay
# Assay type: functional, organism-based, Hepacivirus hominis
# Details: genotype 1b, Huh-7, 48 h
# In short: as §1
row,SMILES,EC50
1,CC(C)(C)NC(=O)N[C@H](C(=O)N1C[C@H]2[C@@H]([C@H]1C(=O)NC(CC1CCC1)C(=O)C(N)=O)C2(C)C)C(C)(C)C (stereo not given in full) [BOCEPREVIR],62 nM

# System: Hepatitis C virus
# Assay: Antiviral activity against Hepatitis C virus subtype 1b expressing NS3 Q80R and D168A mutant infected in HuH7 cells after 48 hrs by luciferase reporter assay
# Assay type: functional, organism-based, Hepacivirus hominis
# Details: genotype 1b, Huh-7, 48 h
# In short: as §1
row,SMILES,EC50
1,CC(C)(C)NC(=O)N[C@H](C(=O)N1C[C@H]2[C@@H]([C@H]1C(=O)NC(CC1CCC1)C(=O)C(N)=O)C2(C)C)C(C)(C)C (stereo not given in full) [BOCEPREVIR],113 nM

# System: Hepatitis C virus
# Assay: Ratio of EC50 for Hepatitis C virus subtype 1b expressing NS3 V36 M mutant to EC50 for Hepatitis C virus subtype 1b expressing WT NS3 infected in HuH7 cells after 48 hrs by luciferase reporter assay
# Assay type: functional, Hepacivirus hominis, genotype 1b, Huh-7
# Details: not given
# In short: (§2)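 Transient replicon assay: site-directed single or multiple NS3 mutations engineered into genotype 1b (con1, clone ET) subgenomic bicistronic replicon with luciferase reporter and adaptive mutations E1202G, T1280I, K1846T. Huh7-lunet cells electroporated with 10 μg wild-type or mutant replicon RNA, seeded 4,000 cells/well with nine-point inhibitor dilution; 48 h, 37°C, 5% CO2; luminescence read-out. EC50 as median of individual experiments; fold change versus parental replicon EC50.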
row,SMILES,Ratio EC50
1,CC(C)(C)NC(=O)N[C@H](C(=O)N1C[C@H]2[C@@H]([C@H]1C(=O)NC(CC1CCC1)C(=O)C(N)=O)C2(C)C)C(C)(C)C (stereo not given in full) [BOCEPREVIR],1.8

# System: Hepatitis C virus
# Assay: Ratio of EC50 for Hepatitis C virus subtype 1b expressing NS3 F43S mutant to EC50 for Hepatitis C virus subtype 1b expressing WT NS3 infected in HuH7 cells after 48 hrs by luciferase reporter assay
# Assay type: functional, Hepacivirus hominis, genotype 1b, Huh-7
# Details: not given
# In short: as §2
row,SMILES,Ratio EC50
1,CC(C)(C)NC(=O)N[C@H](C(=O)N1C[C@H]2[C@@H]([C@H]1C(=O)NC(CC1CCC1)C(=O)C(N)=O)C2(C)C)C(C)(C)C (stereo not given in full) [BOCEPREVIR],5.2

# System: Hepatitis C virus
# Assay: Ratio of EC50 for Hepatitis C virus subtype 1b expressing NS3 F43I mutant to EC50 for Hepatitis C virus subtype 1b expressing WT NS3 infected in HuH7 cells after 48 hrs by luciferase reporter assay
# Assay type: functional, Hepacivirus hominis, genotype 1b, Huh-7
# Details: not given
# In short: as §2
row,SMILES,Ratio EC50
1,CC(C)(C)NC(=O)N[C@H](C(=O)N1C[C@H]2[C@@H]([C@H]1C(=O)NC(CC1CCC1)C(=O)C(N)=O)C2(C)C)C(C)(C)C (stereo not given in full) [BOCEPREVIR],1.1

# System: Hepatitis C virus
# Assay: Ratio of EC50 for Hepatitis C virus subtype 1b expressing NS3 F43V mutant to EC50 for Hepatitis C virus subtype 1b expressing WT NS3 infected in HuH7 cells after 48 hrs by luciferase reporter assay
# Assay type: functional, Hepacivirus hominis, genotype 1b, Huh-7
# Details: not given
# In short: as §2
row,SMILES,Ratio EC50
1,CC(C)(C)NC(=O)N[C@H](C(=O)N1C[C@H]2[C@@H]([C@H]1C(=O)NC(CC1CCC1)C(=O)C(N)=O)C2(C)C)C(C)(C)C (stereo not given in full) [BOCEPREVIR],2.4

# System: Hepatitis C virus
# Assay: Ratio of EC50 for Hepatitis C virus subtype 1b expressing NS3 Q80L mutant to EC50 for Hepatitis C virus subtype 1b expressing WT NS3 infected in HuH7 cells after 48 hrs by luciferase reporter assay
# Assay type: functional, Hepacivirus hominis, genotype 1b, Huh-7
# Details: not given
# In short: as §2
row,SMILES,Ratio EC50
1,CC(C)(C)NC(=O)N[C@H](C(=O)N1C[C@H]2[C@@H]([C@H]1C(=O)NC(CC1CCC1)C(=O)C(N)=O)C2(C)C)C(C)(C)C (stereo not given in full) [BOCEPREVIR],0.9

# System: Hepatitis C virus
# Assay: Ratio of EC50 for Hepatitis C virus subtype 1b expressing NS3 R155M mutant to EC50 for Hepatitis C virus subtype 1b expressing WT NS3 infected in HuH7 cells after 48 hrs by luciferase reporter assay
# Assay type: functional, Hepacivirus hominis, genotype 1b, Huh-7
# Details: not given
# In short: as §2
row,SMILES,Ratio EC50
1,CC(C)(C)NC(=O)N[C@H](C(=O)N1C[C@H]2[C@@H]([C@H]1C(=O)NC(CC1CCC1)C(=O)C(N)=O)C2(C)C)C(C)(C)C (stereo not given in full) [BOCEPREVIR],5.7

# System: Hepatitis C virus
# Assay: Ratio of EC50 for Hepatitis C virus subtype 1b expressing NS3 R155T mutant to EC50 for Hepatitis C virus subtype 1b expressing WT NS3 infected in HuH7 cells after 48 hrs by luciferase reporter assay
# Assay type: functional, Hepacivirus hominis, genotype 1b, Huh-7
# Details: not given
# In short: as §2
row,SMILES,Ratio EC50
1,CC(C)(C)NC(=O)N[C@H](C(=O)N1C[C@H]2[C@@H]([C@H]1C(=O)NC(CC1CCC1)C(=O)C(N)=O)C2(C)C)C(C)(C)C (stereo not given in full) [BOCEPREVIR],51

# System: Hepatitis C virus
# Assay: Ratio of EC50 for Hepatitis C virus subtype 1b expressing NS3 R155G mutant to EC50 for Hepatitis C virus subtype 1b expressing WT NS3 infected in HuH7 cells after 48 hrs by luciferase reporter assay
# Assay type: functional, Hepacivirus hominis, genotype 1b, Huh-7
# Details: not given
# In short: as §2
row,SMILES,Ratio EC50
1,CC(C)(C)NC(=O)N[C@H](C(=O)N1C[C@H]2[C@@H]([C@H]1C(=O)NC(CC1CCC1)C(=O)C(N)=O)C2(C)C)C(C)(C)C (stereo not given in full) [BOCEPREVIR],20

# System: Hepatitis C virus
# Assay: Ratio of EC50 for Hepatitis C virus subtype 1b expressing NS3 D168N mutant to EC50 for Hepatitis C virus subtype 1b expressing WT NS3 infected in HuH7 cells after 48 hrs by luciferase reporter assay
# Assay type: functional, Hepacivirus hominis, genotype 1b, Huh-7
# Details: not given
# In short: as §2
row,SMILES,Ratio EC50
1,CC(C)(C)NC(=O)N[C@H](C(=O)N1C[C@H]2[C@@H]([C@H]1C(=O)NC(CC1CCC1)C(=O)C(N)=O)C2(C)C)C(C)(C)C (stereo not given in full) [BOCEPREVIR],1.9

# System: Hepatitis C virus
# Assay: Ratio of EC50 for Hepatitis C virus subtype 1b expressing NS3 D168E mutant to EC50 for Hepatitis C virus subtype 1b expressing WT NS3 infected in HuH7 cells after 48 hrs by luciferase reporter assay
# Assay type: functional, Hepacivirus hominis, genotype 1b, Huh-7
# Details: not given
# In short: as §2
row,SMILES,Ratio EC50
1,CC(C)(C)NC(=O)N[C@H](C(=O)N1C[C@H]2[C@@H]([C@H]1C(=O)NC(CC1CCC1)C(=O)C(N)=O)C2(C)C)C(C)(C)C (stereo not given in full) [BOCEPREVIR],0.8

# System: Hepatitis C virus
# Assay: Ratio of EC50 for Hepatitis C virus subtype 1b expressing NS3 F43S and D168E mutant to EC50 for Hepatitis C virus subtype 1b expressing WT NS3 infected in HuH7 cells after 48 hrs by luciferase reporter assay
# Assay type: functional, Hepacivirus hominis, genotype 1b, Huh-7
# Details: not given
# In short: as §2
row,SMILES,Ratio EC50
1,CC(C)(C)NC(=O)N[C@H](C(=O)N1C[C@H]2[C@@H]([C@H]1C(=O)NC(CC1CCC1)C(=O)C(N)=O)C2(C)C)C(C)(C)C (stereo not given in full) [BOCEPREVIR],3.2
